Test results from ChEMBL document CHEMBL1138555, “N-acylated and N,N'-diacylated imidazolidine-2-thione derivatives and N,N'-diacylated tetrahydropyrimidine-2(1H)-thione analogues: synthesis and antiproliferative activity” (Eur J Med Chem, 2009).

Experiments:
MT4 = experiment: Antiproliferative activity against human MT4 cells assessed as reduction of growth by MTT assay; assay type: functional, cell-based
Procedure, shortened: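 MT-4 lymphoblastoid T cells (ATCC) in RPMI 1640 with 10% FCS, penicillin/streptomycin, checked for mycoplasma. 1 × 10⁴ mock-infected cells per well with serial dilutions from a 100 mM DMSO stock. Incubated 4 days at 37 °C, viable cells counted by MTT. IC50 versus untreated controls by linear regression. Mean of three separate experiments.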

HL-60(TB) = experiment: Growth inhibition of human HL-60(TB) cells after 48 hrs by sulforhodamine B assay; assay type: functional; details: HL-60, 48 h
Procedure, shortened: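 NCI 60-cell-line screen protocol: cells exposed to compound at five 10-fold dilutions from 10^-4 to 10^-8 M for the last 48 h of a 72 h incubation. Sulforhodamine B protein assay estimated viability/growth. GI50 (50% growth inhibition) derived; where not reached or exceeded, reported as greater or less than the highest or lowest concentration tested.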

MOLT-4 = experiment: Growth inhibition of human MOLT4 cells after 48 hrs by sulforhodamine B assay; assay type: functional; details: MOLT-4, 48 h
Procedure, shortened: (§1)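 NCI screen panel. Five 10-fold concentrations from 10^-4 to 10^-8 M. Exposure for the last 48 h of a 72 h incubation. Growth estimated by sulforhodamine B protein assay. GI50 is the concentration giving 50% growth inhibition. Where that level was not reached or was exceeded, the value is given as above or below the highest or lowest concentration tested.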

EKVX = experiment: Growth inhibition of human EKVX cells after 48 hrs by sulforhodamine B assay; assay type: functional; procedure, shortened: as §1
HOP-62 = experiment: Growth inhibition of human HOP62 cells after 48 hrs by sulforhodamine B assay; assay type: functional; details: HOP-62, 48 h; procedure, shortened: as §1
HOP-92 = experiment: Growth inhibition of human HOP92 cells after 48 hrs by sulforhodamine B assay; assay type: functional; details: HOP-92, 48 h; procedure, shortened: as §1
NCI-H226 = experiment: Growth inhibition of human NCI-H226 cells after 48 hrs by sulforhodamine B assay; assay type: functional; details: NCI-H226, 48 h; procedure, shortened: as §1
NCI-H322M = experiment: Growth inhibition of human NCI-H322M cells after 48 hrs by sulforhodamine B assay; assay type: functional; procedure, shortened: as §1
NCI-H460 = experiment: Growth inhibition of human NCI-H460 cells after 48 hrs by sulforhodamine B assay; assay type: functional; details: NCI-H460, 48 h; procedure, shortened: as §1
NCI-H522 = experiment: Growth inhibition of human NCI-H522 cells after 48 hrs by sulforhodamine B assay; assay type: functional; details: NCI-H522, 48 h; procedure, shortened: as §1
HCT-116 = experiment: Growth inhibition of human HCT116 cells after 48 hrs by sulforhodamine B assay; assay type: functional; details: HCT-116, 48 h; procedure, shortened: as §1
KM12 = experiment: Growth inhibition of human KM12 cells after 48 hrs by sulforhodamine B assay; assay type: functional; details: KM12, 48 h; procedure, shortened: as §1
SF-268 = experiment: Growth inhibition of human SF268 cells after 48 hrs by sulforhodamine B assay; assay type: functional; details: SF-268, 48 h; procedure, shortened: as §1
SNB-75 = experiment: Growth inhibition of human SNB75 cells after 48 hrs by sulforhodamine B assay; assay type: functional; details: SNB-75, 48 h
Procedure, shortened: (§2)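 NCI in vitro panel screen. Compounds tested at five 10-fold dilutions, 10^-4 to 10^-8 M. Cells in 96-well plates were exposed for the last 48 h of a 72 h incubation. Viability/growth was read by sulforhodamine B protein assay. GI50 is the concentration giving 50% growth inhibition. Values beyond the tested range are reported as greater or less than the maximum or minimum concentration.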

U-251 = experiment: Growth inhibition of human U251 cells after 48 hrs by sulforhodamine B assay; assay type: functional; details: U-251, 48 h; procedure, shortened: as §2
LOX IMVI = experiment: Growth inhibition of human LOXIMVI cells after 48 hrs by sulforhodamine B assay; assay type: functional; procedure, shortened: as §1
Malme-3M = experiment: Growth inhibition of human MALME-3M cells after 48 hrs by sulforhodamine B assay; assay type: functional; procedure, shortened: as §1
M14 = experiment: Growth inhibition of human M14 cells after 48 hrs by sulforhodamine B assay; assay type: functional; details: M14, 48 h; procedure, shortened: as §1
SK-MEL-28 = experiment: Growth inhibition of human SK-MEL-28 cells after 48 hrs by sulforhodamine B assay; assay type: functional; details: SK-MEL-28, 48 h; procedure, shortened: as §1
UACC-257 = experiment: Growth inhibition of human UACC257 cells after 48 hrs by sulforhodamine B assay; assay type: functional; details: UACC-257, 48 h; procedure, shortened: as §2
UACC-62 = experiment: Growth inhibition of human UACC62 cells after 48 hrs by sulforhodamine B assay; assay type: functional; details: UACC-62, 48 h; procedure, shortened: as §2
IGROV-1 = experiment: Growth inhibition of human IGROV1 cells after 48 hrs by sulforhodamine B assay; assay type: functional; details: IGROV-1, 48 h; procedure, shortened: as §1
OVCAR-3 = experiment: Growth inhibition of human OVCAR-3 cells after 48 hrs by sulforhodamine B assay; assay type: functional; details: OVCAR-3, 48 h; procedure, shortened: as §1
OVCAR-8 = experiment: Growth inhibition of human OVCAR8 cells after 48 hrs by sulforhodamine B assay; assay type: functional; details: OVCAR-8, 48 h; procedure, shortened: as §1
SK-OV-3 = experiment: Growth inhibition of human SKOV3 cells after 48 hrs by sulforhodamine B assay; assay type: functional; details: SK-OV-3, 48 h; procedure, shortened: as §1
786-0 = experiment: Growth inhibition of human 786-0 cells after 48 hrs by sulforhodamine B assay; assay type: functional; details: 786-0, 48 h; procedure, shortened: as §1
A498 = experiment: Growth inhibition of human A498 cells after 48 hrs by sulforhodamine B assay; assay type: functional; details: A498, 48 h; procedure, shortened: as §1
ACHN = experiment: Growth inhibition of human ACHN cells after 48 hrs by sulforhodamine B assay; assay type: functional; procedure, shortened: as §1
CAKI-1 = experiment: Growth inhibition of human Caki1 cells after 48 hrs by sulforhodamine B assay; assay type: functional; details: CAKI-1, 48 h; procedure, shortened: as §1
SN12C = experiment: Growth inhibition of human SN12C cells after 48 hrs by sulforhodamine B assay; assay type: functional; procedure, shortened: as §2
TK-10 = experiment: Growth inhibition of human TK10 cells after 48 hrs by sulforhodamine B assay; assay type: functional; details: TK-10, 48 h; procedure, shortened: as §2
PC-3 = experiment: Growth inhibition of human PC3 cells after 48 hrs by sulforhodamine B assay; assay type: functional; details: PC-3, 48 h; procedure, shortened: as §1
DU-145 = experiment: Growth inhibition of human DU145 cells after 48 hrs by sulforhodamine B assay; assay type: functional; details: DU-145, 48 h; procedure, shortened: as §1
MCF7 = experiment: Growth inhibition of human MCF7 cells after 48 hrs by sulforhodamine B assay; assay type: functional; details: MCF7, 48 h; procedure, shortened: as §1
MDA-MB-231 = experiment: Growth inhibition of human MDA-MB-231 cells after 48 hrs by sulforhodamine B assay; assay type: functional; details: MDA-MB-231, 48 h; procedure, shortened: as §1
[1] = Growth inhibition of human Hs 578T cells after 48 hrs by sulforhodamine B assay; assay type: functional; procedure, shortened: as §1
MDA-MB-435 = experiment: Growth inhibition of human MDA-MB-435 cells after 48 hrs by sulforhodamine B assay; assay type: functional; details: MDA-MB-435, 48 h; procedure, shortened: as §1
MDA-N = experiment: Growth inhibition of human MDA-N cells after 48 hrs by sulforhodamine B assay; assay type: functional
Procedure, shortened: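 NCI screen panel. Five 10-fold concentrations from 10^-4 to 10^-8 M. Exposure for the last 48 h of a 72 h incubation. Growth estimated by sulforhodamine B protein assay. Where that level was not reached or was exceeded, the value is given as above or below the highest or lowest concentration tested.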

BT-549 = experiment: Growth inhibition of human BT549 cells after 48 hrs by sulforhodamine B assay; assay type: functional; details: BT-549, 48 h; procedure, shortened: as §1

SMILES: O=C(c1cccs1)N1CCN(C(=O)c2cccs2)C1=S
- IC50 (MT4): 11 µM
- GI50 (HL-60(TB)): 2.2 µM
- GI50 (MOLT-4): 3.2 µM
- GI50 (EKVX): 15.9 µM
- GI50 (HOP-62): 6.7 µM
- GI50 (HOP-92): 7.2 µM
- GI50 (NCI-H226): 15.9 µM
- GI50 (NCI-H322M): 15.5 µM
- GI50 (NCI-H460): 18.7 µM
- GI50 (NCI-H522): 3.8 µM
- GI50 (HCT-116): 11.4 µM
- GI50 (KM12): 3.4 µM
- GI50 (SF-268): 8.2 µM
- GI50 (SNB-75): 1.4 µM
- GI50 (U-251): 7.9 µM
- GI50 (LOX IMVI): 2.9 µM
- GI50 (Malme-3M): 10.3 µM
- GI50 (M14): 3.6 µM
- GI50 (SK-MEL-28): 3.8 µM
- GI50 (UACC-257): 7.5 µM
- GI50 (UACC-62): 12.3 µM
- GI50 (IGROV-1): 9.6 µM
- GI50 (OVCAR-3): 3.5 µM
- GI50 (OVCAR-8): 5.3 µM
- GI50 (SK-OV-3): 15.9 µM
- GI50 (786-0): 2.4 µM
- GI50 (A498): 15.1 µM
- GI50 (ACHN): 15 µM
- GI50 (CAKI-1): 3.4 µM
- GI50 (SN12C): 2.6 µM
- GI50 (TK-10): 5.4 µM
- GI50 (PC-3): 6.1 µM
- GI50 (DU-145): 3.3 µM
- GI50 (MCF7): 3.2 µM
- GI50 (MDA-MB-231): 9.4 µM
- GI50 [1]: 16.6 µM
- GI50 (MDA-MB-435): 2.8 µM
- GI50 (MDA-N): 2.6 µM
- GI50 (BT-549): 10 µM

SMILES: COc1cc(C(=O)N2CCN(C=O)C2=S)cc(OC)c1OC
- IC50 (MT4): 13 µM
- GI50 (HL-60(TB)): 23.4 µM
- GI50 (MOLT-4): 29.4 µM
- GI50 (EKVX): 31.8 µM
- GI50 (HOP-62): 20 µM
- GI50 (HOP-92): 9.3 µM
- GI50 (NCI-H226): 35.9 µM
- GI50 (NCI-H322M): 24.8 µM
- GI50 (NCI-H460): 34 µM
- GI50 (NCI-H522): 5.8 µM
- GI50 (HCT-116): 35.6 µM
- GI50 (KM12): 14.4 µM
- GI50 (SF-268): 21.4 µM
- GI50 (SNB-75): 10.9 µM
- GI50 (U-251): 16.4 µM
- GI50 (LOX IMVI): 16.4 µM
- GI50 (Malme-3M): 24.3 µM
- GI50 (M14): 20.6 µM
- GI50 (SK-MEL-28): 29.5 µM
- GI50 (UACC-257): 19.9 µM
- GI50 (UACC-62): 15.8 µM
- GI50 (IGROV-1): 21.9 µM
- GI50 (OVCAR-3): 16.9 µM
- GI50 (OVCAR-8): 24 µM
- GI50 (SK-OV-3): 21.9 µM
- GI50 (786-0): 12.7 µM
- GI50 (A498): 20.5 µM
- GI50 (ACHN): 20.1 µM
- GI50 (CAKI-1): 13.6 µM
- GI50 (SN12C): 20.2 µM
- GI50 (TK-10): 17.1 µM
- GI50 (PC-3): 22.2 µM
- GI50 (DU-145): 19.6 µM
- GI50 (MCF7): 5.5 µM
- GI50 (MDA-MB-231): 21.5 µM
- GI50 [1]: 27.6 µM
- GI50 (MDA-MB-435): 15.5 µM
- GI50 (MDA-N): 17.9 µM
- GI50 (BT-549): 25 µM
